One data set has as its target T1, Protein Tat (Human immunodeficiency virus type 1 group M subtype B (isolate PCV12)(HIV-1), UniProt P04326).
T1 sequence (P04326 whole entry): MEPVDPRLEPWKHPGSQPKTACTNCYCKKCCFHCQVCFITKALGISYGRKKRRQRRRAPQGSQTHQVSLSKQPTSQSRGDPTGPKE
The data set can be described thus: Inhibition of HIV-1 nuclear regulatory protein Tat. Details: species or system Human immunodeficiency virus type 1 (CLONE 12). In a few lines: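 SW480 cells co-transfected with an HIV-1 LTR-driven CAT reporter plasmid and an SV40 promoter-driven Tat plasmid. Cells incubated with dose-ranged compound for 48 h. Tat-induced expression read out as CAT enzyme activity. IC50 and 95% confidence intervals taken from percent-inhibition dose-response curves over 3-5 runs. Counter-screen used an SV40 promoter-driven CAT plasmid (Tat-independent).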

The test system of the next data set is H9. The experiment in a line: Inhibition of HIV-1 replication in H9 cells infected with three different concentrations of HIV IIIB strain. The class given is functional, cell-based. To be noted: Homo sapiens. The gist of the method: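 H9 cells infected at three HIV IIIB inoculum levels, then exposed to 3-5 compound concentrations for 5 days. Fresh media and compound replaced on day 3. p24 antigen in culture media measured by ELISA on the final day, mean OD with n = 4 per dose. IC50 found for at least two viral doses, over 3-5 individual assays.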

Data set [1] in a line: Therapeutic index against HIV-1 whole cell assay was determined, expressed as the ratio of IC50s of cell cytotoxicity to that of HIV replication. To be noted: human immunodeficiency virus 1, HIV-1 whole cell assay; read-out: Therapeutic index. In a few lines: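 Cytotoxicity: uninfected H9 cells incubated 5 days with the same compound concentrations as the antiviral assay, viable cells counted by trypan blue exclusion. Ratio taken of the cytotoxic IC50 to the IC50 for HIV IIIB replication (p24 ELISA, 5 days, medium and compound renewed day 3).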

Regarding `CC(=O)O[C@H]1CC[C@H]2[C@@H]3CC[C@]45OC4C(=O)C(S(C)(=O)=O)C[C@]5(C)[C@H]3CC[C@]12C` (stereo not given in full), the IC50 against Protein Tat turned out to be 2.6 µM; in the data set with H9, 0.3 µM. Further, the selectivity ratio in data set [1] is 4.3.

Turning to `C[C@]12CCC3C(CC[C@]45OC4C(O)=C(C(N)=O)C[C@]35C)C1CC[C@@H]2O` (stereo not given in full), the IC50 on Protein Tat came out at 14.3 µM; in the data set with H9 it was 1.2 µM. The selectivity ratio in data set [1] was 6.5.

As to `C[C@]12CC[C@H]3[C@@H](CC[C@]45OC4C(=O)C(S(C)(=O)=O)C[C@]35C)[C@@H]1CC[C@@H]2O` (stereo not given in full), the 50% inhibitory concentration (IC50) was 8.4 µM on Protein Tat and 1.4 µM in the data set with H9. Also, the selectivity ratio in data set [1] was determined as 3.9.

For the compound `O=C1CN=C(c2ccc[nH]2)c2cc(Cl)ccc2N1`, the IC50 against Protein Tat is 4 µM; in the data set with H9, 0.6 µM. In data set [1], the selectivity ratio is 5.9.

For `CC(=O)O[C@H]1CCC2C3CC[C@]45O[C@H]4C(O)=C(C(N)=O)C[C@]5(C)C3CC[C@@]21C` (stereo not given in full), the figures for the IC50 on Protein Tat and in the data set on H9 were 2.6 µM and 2.4 µM, respectively. Moreover, in data set [1], the selectivity ratio is 1.6.

One may read the IC50 as the point on the concentration scale where inhibition reaches its midpoint. A high value points to weaker potency in that assay.

(Values after ChEMBL document CHEMBL1126798, “Keto/enol epoxy steroids: a new structural class of HIV-1 Tat inhibitors” (J Med Chem, 1993).)
